Results as given in ChEMBL document CHEMBL1122761, “Beta 1-selective adrenoceptor antagonists. 3. 4-Azolyl-linked phenoxypropanolamines” (J Med Chem, 1984).

What was measured:
[1] = molecular target: Beta-1 adrenergic receptor (Rattus norvegicus) (UniProt P18090); assay: Inhibition of isoprenaline induced tachycardia in anaesthetised rats.; type: functional
Summary of the method: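 Pentobarbitone-anesthetized rats (75 mg/kg ip), bilaterally vagotomized, tracheal cannula. Isoprenaline given via right femoral vein; carotid blood pressure and tachograph heart rate recorded. Test compound injected 5 min after isoprenaline, cumulative doses up to 2 mg/kg. ED50 (50% reduction of control isoprenaline response) with 95% confidence limits by linear regression of log dose-response.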

[2] = molecular target: Beta-2 adrenergic receptor (Rattus norvegicus) (UniProt P10608); assay: Beta-2 adrenergic receptor antagonism in rats anesthetized with pentobarbitone sodium (75 mg/kg ip)
[3] = molecular target: Adrenergic receptor beta (Rattus norvegicus) (UniProt P18090+P10608+P26255); assay: Beta agonist activity against heart rate in rats; type: functional, tissue-based
Summary of the method: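 Rats anesthetized with pentobarbitone sodium (75 mg/kg ip) and reserpinized 20-24 h earlier (5 mg/kg ip). Single iv doses into tail vein, up to 20 animals. Blood pressure and heart rate recorded; ED30 = dose giving 30 beats/min heart-rate rise, with 95% confidence limits from log dose-response linear regression.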

[4] = Acid dissociation constant was determined; type: ADME
[5] = molecular target: Beta-2 adrenergic receptor (Rattus norvegicus) (UniProt P10608); assay: Inhibition of isoprenaline induced […] response in anaesthetised rats.

Sequence of Beta-2 adrenergic receptor (Rattus norvegicus) (P10608 whole entry, looked up): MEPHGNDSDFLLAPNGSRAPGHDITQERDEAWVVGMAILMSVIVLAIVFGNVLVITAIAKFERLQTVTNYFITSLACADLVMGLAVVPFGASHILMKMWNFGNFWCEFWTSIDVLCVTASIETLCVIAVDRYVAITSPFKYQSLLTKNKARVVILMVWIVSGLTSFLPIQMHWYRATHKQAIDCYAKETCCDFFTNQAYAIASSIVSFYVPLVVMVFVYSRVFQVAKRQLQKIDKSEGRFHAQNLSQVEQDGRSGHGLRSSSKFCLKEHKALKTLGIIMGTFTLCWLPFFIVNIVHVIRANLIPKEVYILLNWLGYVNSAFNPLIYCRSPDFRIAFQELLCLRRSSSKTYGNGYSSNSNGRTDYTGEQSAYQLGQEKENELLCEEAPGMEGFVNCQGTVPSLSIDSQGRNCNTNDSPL
Sequence of Beta-1 adrenergic receptor (Rattus norvegicus) (P18090 whole entry, looked up): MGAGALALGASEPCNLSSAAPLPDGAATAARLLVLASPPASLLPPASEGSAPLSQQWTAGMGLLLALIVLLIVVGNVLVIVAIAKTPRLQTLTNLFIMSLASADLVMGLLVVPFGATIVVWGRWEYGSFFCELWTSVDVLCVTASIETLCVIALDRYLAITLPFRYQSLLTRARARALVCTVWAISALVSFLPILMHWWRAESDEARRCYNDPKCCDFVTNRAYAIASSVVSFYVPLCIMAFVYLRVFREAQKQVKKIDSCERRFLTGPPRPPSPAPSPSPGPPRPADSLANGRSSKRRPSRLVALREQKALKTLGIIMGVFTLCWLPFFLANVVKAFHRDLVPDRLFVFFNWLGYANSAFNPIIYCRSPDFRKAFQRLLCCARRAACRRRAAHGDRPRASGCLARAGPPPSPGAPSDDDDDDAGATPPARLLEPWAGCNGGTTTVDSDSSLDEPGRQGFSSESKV

SMILES	ED50 [1] [mg/kg]	ED50 [2] [mg/kg]	ED30 [3] [mg/kg]	pKa [4]	ED50 [5] [mg/kg]
CC(C)NCC(O)COc1ccc(CCn2cccn2)cc1 (centres undefined)	0.209	> 2	> 1	2	
CC(C)NCC(O)COc1ccc(CCn2ccnc2)cc1 (centres undefined)	0.186	> 1	> 1		
CC(C)NCC(O)COc1ccc(OCCn2nnc3ccccc32)cc1 (centres undefined)	1.27	> 2	> 1		
CC(C)NCC(O)COc1ccc(OCCn2cccn2)cc1 (centres undefined)	0.05	> 2	> 1	2	
CC(C)NCC(O)COc1ccc(OCCn2cc(Cl)cn2)cc1 (centres undefined)	0.024	0.523	0.194	< 0.6	
CC(C)NCC(O)COc1ccc(SCCn2cccn2)cc1 (centres undefined)	0.128	> 2	> 1		
CC(C)NCC(O)COc1ccc(OCCn2cc(-c3ccccc3)cn2)cc1 (centres undefined)	0.16	> 2	> 1		
CC(C)NCC(O)COc1ccc(Cn2ccnc2)cc1 (centres undefined)	0.62	> 1	> 1	7.2	
CC(C)NCC(O)COc1ccc(OCCn2cncn2)cc1 (centres undefined)	0.17	> 2	> 1	3.2	
CC(C)NCC(O)COc1ccc(CCn2cncn2)cc1 (centres undefined)	0.233	> 2	> 1	3.2	
CC(C)NCC(O)COc1ccc(OCn2nccn2)cc1 (centres undefined)	0.011		0.019	< 1	> 2
CC(C)NCC(O)COc1ccc(OCn2ccnn2)cc1 (centres undefined)	0.04		0.05	1.25	> 2
CC(C)NCC(O)COc1ccc(OCCn2nc3c(n2)CCCC3)cc1 (centres undefined)	0.057	> 2	> 1		
CC(C)(C)NCC(O)COc1ccc(OCCn2cccn2)cc1 (centres undefined)	0.067	1.04	0.154		
CC(C)NCC(O)COc1ccc(OCCn2nc3ccccc3n2)cc1 (centres undefined)	0.05	0.988	> 1		
CC(C)NCC(O)COc1ccc(OCn2cc(Cl)cn2)cc1 (centres undefined)	0.004		0.007	< 0.6	2.43
CC(C)NCC(O)COc1ccc(SCn2cccn2)cc1 (centres undefined)	0.327	> 2	> 1		
CC(C)NCC(O)COc1ccc(OCCn2nccn2)cc1 (centres undefined)	0.014	> 2	0.014	< 1	
CC(C)NCC(O)COc1ccc(OCCn2cnc3ccccc32)cc1 (centres undefined)	0.687	> 2	> 1		
CC(C)NCC(O)COc1ccc(OCCn2ncc3ccccc32)cc1 (centres undefined)	0.263	> 2	> 1		
CC(C)NCC(O)COc1ccc(OCCCn2cccn2)cc1 (centres undefined)	0.334	> 2	> 1		
CC(C)NCC(O)COc1ccc(OCn2cccn2)cc1 (centres undefined)	0.028		> 1	2	> 2
CC(C)NCC(O)COc1ccc(CCCn2cccn2)cc1 (centres undefined)	0.783	> 2	> 1		
CC(C)NCC(O)COc1ccc(Cn2cccn2)cc1 (centres undefined)	0.598	> 2	> 1		
CC(C)NCC(O)COc1ccc(OCCn2ccnc2)cc1 (centres undefined)	0.97	> 2	> 1		
CC(C)NCC(O)COc1ccc(OCCCn2cncn2)cc1 (centres undefined)	0.68	> 2	> 1		
